Experimental data published in ChEMBL document CHEMBL4138242, “Synthesis and antibacterial evaluation of novel cationic chalcone derivatives possessing broad spectrum antibacterial activity” (Eur J Med Chem, 2018).
Active and inactive are the calls of the source.

Assays:
[1] = system: Staphylococcus aureus; test: Disruption of 24 hrs cultured Staphylococcus aureus ATCC 29213 biofilm assessed as cell viability in biofilm at 32 ug/ml after 24 hrs by crystal violet staining-based assay (reference value: 15.96 log10CFU/ml); format: functional
[2] = system: Staphylococcus aureus; test: Antibacterial activity against methicillin-resistant Staphylococcus aureus clinical isolate 1-may after 16 to 20 hrs by broth microdilution method; format: functional
Procedure, shortened: (§1)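 CLSI broth microdilution in Mueller-Hinton broth. A 4-6 h culture was diluted to about 10⁶ CFU/mL and mixed 1:1 with compound dilutions prepared at 256 to 0.5 µg/mL from aqueous stocks. Plates were incubated at 37 °C for 16-20 h and read visually for MIC. Each concentration was run in duplicate, and the experiment was repeated at least twice. Vancomycin and meropenem were comparators.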

[3] = system: Escherichia coli; test: Antibacterial activity against Escherichia coli ATCC 25922 at sub MIC after 20 passages; format: functional, organism-based
Procedure, shortened: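 The MIC was first measured by broth microdilution. Cells grown at MIC/2 were then carried into a fresh MIC assay after each 24 h, repeated over 20 serial passages. Norfloxacin (S. aureus) and colistin (E. coli) served as control antibiotics. Resistance was defined as a >4-fold rise over the original MIC.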

[4] = system: Klebsiella pneumoniae; test: Antibacterial activity against drug-resistant carbapenemase producing Klebsiella pneumoniae clinical isolate KP-13-55 after 16 to 20 hrs by broth microdilution method; format: functional; procedure, shortened: as §1
[5] = system: Escherichia coli; test: Antibacterial activity against drug-resistant NDM1 producing Escherichia coli clinical isolate CF-15-61 after 16 to 20 hrs by broth microdilution method; format: functional; procedure, shortened: as §1
[6] = system: Staphylococcus aureus; test: Disruption of 24 hrs cultured Staphylococcus aureus ATCC 29213 biofilm assessed as cell viability in biofilm at 16 ug/ml after 24 hrs by crystal violet staining-based assay (reference value: 15.96 log10CFU/ml); format: functional
[7] = system: Klebsiella pneumoniae; test: Antibacterial activity against drug-resistant carbapenemase producing Klebsiella pneumoniae clinical isolate KP-14-1 after 16 to 20 hrs by broth microdilution method; format: functional; procedure, shortened: as §1
[8] = system: Staphylococcus aureus; test: Antibacterial activity against methicillin-resistant Staphylococcus aureus clinical isolate 0831010 after 16 to 20 hrs by broth microdilution method; format: functional; procedure, shortened: as §1
[9] = system: Staphylococcus aureus; test: Antibacterial activity against methicillin-resistant Staphylococcus aureus clinical isolate 1105183 cono7 after 16 to 20 hrs by broth microdilution method; format: functional; procedure, shortened: as §1
[10] = system: Staphylococcus aureus; test: Bactericidal activity against Staphylococcus aureus ATCC 29213 after 20 to 24 hrs; format: functional; details: read-out: MBC99.9
Procedure, shortened: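 MBC: wells showing little or no turbidity in the broth microdilution MIC assay were plated (20 µL) on agar and incubated 20-24 h at 37 °C. MBC is the lowest concentration giving no colonies.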

[11] = system: Staphylococcus aureus; test: Disruption of 24 hrs cultured Staphylococcus aureus ATCC 29213 biofilm assessed as cell viability in biofilm at 2 ug/ml after 24 hrs by crystal violet staining-based assay (reference value: 15.96 log10CFU/ml); format: functional
[12] = system: Staphylococcus aureus; test: Disruption of 24 hrs cultured Staphylococcus aureus ATCC 29213 biofilm assessed as cell viability in biofilm at 128 ug/ml after 24 hrs by crystal violet staining-based assay (reference value: 15.96 log10CFU/ml); format: functional
[13] = system: Escherichia coli; test: Induction of inner membrane permeabilization in Escherichia coli ATCC 25922 at 10 to 20 ug/ml measured every 2 mins for 12 mins by propidium iodide staining-based fluorescence assay; format: functional, organism-based
Procedure, shortened: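 Mid-log cells (~10⁸ CFU/mL) were suspended in PBS (S. aureus) or HEPES/glucose/KCl (E. coli). They were preincubated with propidium iodide for 30 min (S. aureus) or 40 min (E. coli), and baseline fluorescence was read for 8 min. Compound was added to 20 µg/mL final, and fluorescence (ex 535/em 617 nm) was read every 2 min for 12 min.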

[14] = system: Staphylococcus aureus; test: Ratio of MBC99.9 for methicillin-resistant Staphylococcus aureus in presence of 50% sheep serum to MBC99.9 for methicillin-resistant Staphylococcus aureus ATCC 29213 in presence of 50% sheep plasma; format: functional
Procedure, shortened: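 MRSA at 10⁵ CFU/mL in 50% MHB plus 50% sheep serum, plasma or defibrinated blood; serum and plasma were obtained by centrifugation at 3,500 rpm for 10 min. Aqueous dilutions prepared at 512-4 µg/mL were added 1:3 to the suspension and incubated for 20-24 h at 37 °C. Well contents (20 µL) were plated on MHA for 20-24 h, and MBC was the concentration giving no colonies.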

[15] = system: Staphylococcus aureus; test: Disruption of 24 hrs cultured Staphylococcus aureus ATCC 29213 biofilm assessed as cell viability in biofilm at 8 ug/ml after 24 hrs by crystal violet staining-based assay (reference value: 15.96 log10CFU/ml); format: functional
[16] = system: Klebsiella pneumoniae; test: Antibacterial activity against drug-resistant carbapenemase producing Klebsiella pneumoniae clinical isolate KP-13-45 after 16 to 20 hrs by broth microdilution method; format: functional; procedure, shortened: as §1
[17] = system: Staphylococcus aureus; test: Disruption of 24 hrs cultured Staphylococcus aureus ATCC 29213 biofilm assessed as cell viability in biofilm at 64 ug/ml after 24 hrs by crystal violet staining-based assay (reference value: 15.96 log10CFU/ml); format: functional
[18] = system: Enterococcus faecalis; test: Antibacterial activity against Enterococcus faecalis ATCC 29212 after 16 to 20 hrs by broth microdilution method; format: functional
Procedure, shortened: (§2)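 Broth microdilution per CLSI. Bacteria grown 4-6 h (about 10⁸ CFU/mL), then diluted to about 10⁶ CFU/mL. Medium: Mueller-Hinton broth, except Luria-Bertani broth for E. coli. Compounds in sterile water, twofold series 256-0.5 µg/mL, mixed 1:1 with inoculum, 37 °C for 16-20 h. MIC is the lowest concentration without visible growth. Duplicate wells; experiment repeated at least twice.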

[19] = system: Escherichia coli; test: Antibacterial activity against drug-resistant NDM1 producing Escherichia coli clinical isolate EC-14-54 after 16 to 20 hrs by broth microdilution method; format: functional; procedure, shortened: as §1
[20] = system: Escherichia coli; test: Antibacterial activity against drug-resistant NDM1 producing Escherichia coli clinical isolate Ecl-13-62 after 16 to 20 hrs by broth microdilution method; format: functional; procedure, shortened: as §1
[21] = system: Klebsiella pneumoniae; test: Antibacterial activity against drug-resistant carbapenemase producing Klebsiella pneumoniae clinical isolate KP-13-54 after 16 to 20 hrs by broth microdilution method; format: functional; procedure, shortened: as §1
[22] = system: Klebsiella pneumoniae; test: Antibacterial activity against drug-resistant carbapenemase producing Klebsiella pneumoniae clinical isolate KP-14-4 after 16 to 20 hrs by broth microdilution method; format: functional; procedure, shortened: as §1
[23] = system: Klebsiella pneumoniae; test: Antibacterial activity against drug-resistant carbapenemase producing Klebsiella pneumoniae clinical isolate EC-13-23 after 16 to 20 hrs by broth microdilution method; format: functional; procedure, shortened: as §1
[24] = system: Staphylococcus aureus; test: Disruption of 24 hrs cultured Staphylococcus aureus ATCC 29213 biofilm assessed as cell viability in biofilm at 4 ug/ml after 24 hrs by crystal violet staining-based assay (reference value: 15.96 log10CFU/ml); format: functional
[25] = system: Staphylococcus aureus; test: Disruption of 24 hrs cultured Staphylococcus aureus ATCC 29213 biofilm assessed as decrease in cell viability in biofilm after 24 hrs by crystal violet staining-based assay; format: functional, organism-based
[26] = system: Staphylococcus aureus; test: Antibacterial activity against methicillin-resistant Staphylococcus aureus clinical isolate 1104060 after 16 to 20 hrs by broth microdilution method; format: functional; procedure, shortened: as §1
[27] = system: Escherichia coli; test: Antibacterial activity against Escherichia coli ATCC 25922 after 16 to 20 hrs by broth microdilution method; format: functional; procedure, shortened: as §2
[28] = system: Escherichia coli; test: Antibacterial activity against drug-resistant NDM1 producing Escherichia coli clinical isolate EA-14-61 after 16 to 20 hrs by broth microdilution method; format: functional; procedure, shortened: as §1

Structure (SMILES): CCCCCCCC[N+](C)(C)CC(=O)Nc1ccc(C(=O)/C=C/c2ccccc2F)cc1.[Cl-]
- Activity [1]: 9.59 log10CFU/ml
- MIC [2]: 1 µg/mL
- Activity [3]: Active
- MIC [4]: 16 µg/mL
- MIC [5]: 4 µg/mL
- Activity [6]: 10.95 log10CFU/ml
- MIC [7]: 8 µg/mL
- MIC [8]: 0.5 µg/mL
- MIC [9]: 1 µg/mL
- MBC [10]: 8 µg/mL
- Activity [11]: 13.93 log10CFU/ml
- Activity [12]: 8.95 log10CFU/ml
- Activity [13]: Active
- Ratio [14]: 2
- Activity [15]: 11.696 log10CFU/ml
- MIC [16]: 4 µg/mL
- Activity [17]: 9.41 log10CFU/ml
- MIC [18]: 1 µg/mL
- MIC [19]: 16 µg/mL
- MIC [20]: 4 µg/mL
- MIC [21]: 4 µg/mL
- MIC [22]: 4 µg/mL
- MIC [23]: 4 µg/mL
- Activity [24]: 12.93 log10CFU/ml
- Activity [25]: Dose-dependent effect
- MIC [26]: 8 µg/mL
- MIC [27]: 2 µg/mL
- MIC [28]: 4 µg/mL
